Reference: ChEMBL document CHEMBL1914395, “Design, synthesis, and biological evaluation of callophycin A and analogues as potential chemopreventive and anticancer agents” (Bioorg Med Chem, 2011)

How the values were obtained:
[1] = molecular target: T1, Nitric oxide synthase, inducible (Mus musculus) (UniProt P29477); assay: Inhibition of iNOS-mediated nitric oxide production in LPS-stimulated mouse RAW 264.7 cells at 50 uM pretreated 15 mins before LPS challenge measured after 20 hrs relative to control; type: cell-based
T1 sequence (whole entry): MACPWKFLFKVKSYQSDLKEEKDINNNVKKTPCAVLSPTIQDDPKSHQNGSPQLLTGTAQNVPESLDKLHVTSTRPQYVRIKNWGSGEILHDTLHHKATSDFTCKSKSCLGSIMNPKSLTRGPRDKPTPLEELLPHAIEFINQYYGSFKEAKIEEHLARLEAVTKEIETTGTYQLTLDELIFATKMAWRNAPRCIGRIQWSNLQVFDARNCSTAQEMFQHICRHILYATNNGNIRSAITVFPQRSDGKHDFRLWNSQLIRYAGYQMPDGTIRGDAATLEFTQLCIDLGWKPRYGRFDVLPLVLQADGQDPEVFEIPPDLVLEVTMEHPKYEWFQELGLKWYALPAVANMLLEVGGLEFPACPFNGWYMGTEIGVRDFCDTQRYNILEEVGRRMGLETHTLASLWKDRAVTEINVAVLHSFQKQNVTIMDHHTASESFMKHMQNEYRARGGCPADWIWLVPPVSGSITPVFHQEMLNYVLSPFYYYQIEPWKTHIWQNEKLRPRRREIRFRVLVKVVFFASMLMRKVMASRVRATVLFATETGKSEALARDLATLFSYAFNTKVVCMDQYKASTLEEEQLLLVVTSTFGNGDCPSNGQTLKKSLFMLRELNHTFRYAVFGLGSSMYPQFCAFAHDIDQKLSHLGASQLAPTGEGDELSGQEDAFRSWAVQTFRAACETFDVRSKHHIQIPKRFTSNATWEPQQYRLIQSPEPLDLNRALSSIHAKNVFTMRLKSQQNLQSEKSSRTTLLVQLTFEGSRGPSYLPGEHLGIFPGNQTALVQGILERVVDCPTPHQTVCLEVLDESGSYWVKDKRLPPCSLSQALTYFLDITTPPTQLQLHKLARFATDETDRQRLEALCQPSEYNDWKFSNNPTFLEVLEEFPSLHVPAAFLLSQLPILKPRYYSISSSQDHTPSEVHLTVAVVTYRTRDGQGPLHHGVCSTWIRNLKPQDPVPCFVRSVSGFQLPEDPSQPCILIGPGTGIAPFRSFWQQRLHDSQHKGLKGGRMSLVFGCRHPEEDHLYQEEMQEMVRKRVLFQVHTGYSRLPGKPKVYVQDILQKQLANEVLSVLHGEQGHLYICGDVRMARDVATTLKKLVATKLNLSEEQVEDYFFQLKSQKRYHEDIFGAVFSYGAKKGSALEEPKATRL
Outline: (§1)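 RAW 264.7 cells cultured 24 h at 37°C, then given serially diluted compounds for 15 min before LPS (1 μg/mL) for 20 h. Nitrite in the medium measured with Griess reagent at 540 nm against a sodium nitrite standard curve. Cytotoxicity checked by SRB under the same conditions.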

[2] = molecular target: T1, Nitric oxide synthase, inducible (Mus musculus); assay: Inhibition of iNOS-mediated nitric oxide production in LPS-stimulated mouse RAW 264.7 cells assessed as cell survival at 50 uM pretreated 15 mins before LPS challenge measured after 20 hrs relative to control; type: cell-based
Outline: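 RAW 264.7 cells were incubated at 37°C, 5% CO2 for 24 h. They were then exposed to compound for 15 min before LPS (1 μg/mL) was added for 20 h. Cytotoxicity was measured by SRB staining under the same conditions. Survival is expressed as % relative to vehicle-treated controls at 50 μM.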

HEK293 [3] = assay: Inhibition of TNF-alpha-induced NFkappaB activation in human HEK293 cells at 50 uM after 6 hrs by luciferase assay relative to control; type: cell-based
Outline: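 Cells incubated 6 h with TNFα plus test compound, then luciferase activity measured. Results expressed as percent of TNFα-treated control. Screening concentration 50 μM.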

HEK293 [4] = assay: Inhibition of TNF-alpha-induced NFkappaB activation in human HEK293 cells assessed as cell survival at 50 uM after 6 hrs by luciferase assay relative to control; type: cell-based
Aromatase = molecular target: T2, Aromatase (Homo sapiens, UniProt P11511); assay: Inhibition of aromatase at 50 uM after 10 mins preincubation by plate reader relative to control
T2 sequence (P11511 whole entry): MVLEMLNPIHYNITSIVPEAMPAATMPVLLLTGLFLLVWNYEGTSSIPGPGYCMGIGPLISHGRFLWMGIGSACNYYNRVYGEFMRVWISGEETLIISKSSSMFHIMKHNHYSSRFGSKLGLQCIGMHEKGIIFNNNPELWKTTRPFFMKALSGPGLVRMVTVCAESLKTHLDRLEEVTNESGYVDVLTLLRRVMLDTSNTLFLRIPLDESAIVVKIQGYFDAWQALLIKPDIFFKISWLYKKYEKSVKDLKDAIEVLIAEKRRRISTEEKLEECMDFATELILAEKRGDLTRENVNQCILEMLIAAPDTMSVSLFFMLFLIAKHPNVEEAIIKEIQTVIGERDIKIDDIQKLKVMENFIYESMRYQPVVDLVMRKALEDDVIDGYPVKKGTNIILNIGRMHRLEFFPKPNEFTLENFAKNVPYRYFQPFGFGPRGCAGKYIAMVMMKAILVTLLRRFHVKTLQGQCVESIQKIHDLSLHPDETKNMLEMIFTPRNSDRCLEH
Outline: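 CYP19 enzyme. Compound pre-incubated 10 min with an NADPH-regenerating system (NADP+, glucose 6-phosphate, G6PDH, MgCl2, albumin) in 50 mM potassium phosphate pH 7.4. Enzyme and 0.4 μM dibenzylfluorescein substrate then added, 30 min at 37 °C. Quenched with 2 N NaOH and incubated a further 2 h at 37 °C. Fluorescence read at ex 485/em 530 nm. Compound tested at 50 μM.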

[5] = molecular target: NAD(P)H dehydrogenase [quinone] 1 (Mus musculus) (UniProt Q64669); assay: Induction of quinone reductase 1 activity in mouse Hepa-1c1c7 cells assessed as cell survival at 50 uM by MTT assay relative to control; type: cell-based
[6] = molecular target: NAD(P)H dehydrogenase [quinone] 1 (Mus musculus) (UniProt Q64669); assay: Induction of quinone reductase 1 activity in mouse Hepa-1c1c7 cells at 50 uM by MTT assay relative to untreated control; type: cell-based
Outline: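 Hepa 1c1c7 murine hepatoma cells treated with compound at 50 μM. QR1 measured by NADPH-dependent, menadiol-mediated reduction of MTT to formazan. Protein measured by crystal violet staining of identical plates. Specific activity is nmol formazan per mg protein per min. Induction ratio is treated versus DMSO-treated control.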

MCF7 = assay: Antiproliferative activity against human MCF7 cells assessed as survival at 50 uM after 72 hrs by SRB assay relative to control; type: functional; details: MCF7, 72 h, read-out: Survival
Outline: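 MCF7 cells (1 × 10^4 per well) were plated onto compound and kept at 37°C, 5% CO2 for 72 h. Cells were fixed in 10% TCA for 30 min and stained with 0.4% SRB in 1% acetic acid for 30 min. Bound dye was dissolved in 10 mM Tris (pH 10.0) and read at 515 nm. Survival is given as % of DMSO-treated controls, screened at 50 μM.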

[7] = molecular target: T3, Nitric oxide synthase, inducible (Mus musculus, UniProt P29477); assay: Inhibition of iNOS-mediated nitric oxide production in LPS-stimulated mouse RAW 264.7 cells pretreated 15 mins before LPS challenge measured after 20 hrs relative to control; type: cell-based; outline: as §1
T3 sequence (P29477 whole entry): T1 sequence (whole entry)

Sequence of NAD(P)H dehydrogenase [quinone] 1 (Mus musculus) (Q64669 whole entry): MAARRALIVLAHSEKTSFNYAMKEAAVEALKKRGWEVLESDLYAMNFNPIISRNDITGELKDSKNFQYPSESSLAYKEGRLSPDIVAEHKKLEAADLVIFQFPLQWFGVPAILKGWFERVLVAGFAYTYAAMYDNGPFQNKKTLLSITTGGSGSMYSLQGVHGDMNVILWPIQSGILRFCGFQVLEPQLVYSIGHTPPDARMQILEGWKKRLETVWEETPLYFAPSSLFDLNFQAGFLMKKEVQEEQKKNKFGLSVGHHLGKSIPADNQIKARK

Row | SMILES | inhibition [1] [%] | Survival [2] [%] | inhibition (HEK293 [3]) [%] | Survival (HEK293 [4]) [%] | inhibition at 50 µM (Aromatase) [%] | Survival [5] [%] | Ratio [6] | viability at 50 µM (MCF7) [%] | IC50 [7] [µM]
1 | CS(=O)(=O)N1Cc2[nH]c3ccccc3c2C[C@H]1C(=O)O | 6.4 | 94.2 | 51.1 | 256 | 26.5 | 96.7 | 1.1 |  | 
2 | O=C(O)[C@H]1Cc2c([nH]c3ccccc23)CN1Cc1ccccc1 | 9.9 | 109 | 41.8 | 89.5 | 19.2 | 108 | 1.8 |  | 
3 | O=C(O)[C@@H]1Cc2c([nH]c3ccccc23)CN1 [CYCLOMETHYLTRYPTOPHAN] | 2 | 100 | 4.6 | 103 | 20.7 | 99.2 | 1.1 |  | 
4 | COC(=O)[C@H]1Cc2c([nH]c3ccccc23)CN1S(=O)(=O)c1ccc(C)cc1 | 7.4 | 91.4 | 25.2 | 114 | 28.2 | 85.8 | 1.3 |  | 
5 | O=C(O)[C@H]1Cc2c([nH]c3ccccc23)CN1S(=O)(=O)c1ccc(Br)cc1 | 56.2 | 103 | 50.9 | 252 | 32.3 | 88.3 | 1.3 | 91.2 | 46.1
6 | COC(=O)[C@@H]1Cc2c([nH]c3ccccc23)CN1S(=O)(=O)c1ccc(Br)cc1 | 70.6 | 89.2 | 32.8 | 186 | 36.7 | 36.4 | 0.2 | -2.1 | 23.1
7 | COC(=O)[C@@H]1Cc2c([nH]c3ccccc23)CN1S(C)(=O)=O | 10.6 | 91.9 | 38.6 | 153 | 30.5 | 85.8 | 1.6 | 72.5 | 
8 | CS(=O)(=O)N1Cc2[nH]c3ccccc3c2C[C@@H]1C(=O)O | 5 | 93.1 | -2.3 | 178 | 30.7 | 80.6 | 1.9 | 88.7 | 
9 | COC(=O)[C@@H]1Cc2c([nH]c3ccccc23)CN1Cc1ccc(OCc2ccccc2)cc1 | 58 | 93.9 | 24.7 | 99.7 | 28 | 72.8 | 1.8 |  | 39.2
10 | COC(=O)[C@H]1Cc2c([nH]c3ccccc23)CN1Cc1ccc(OCc2ccccc2)cc1 | 75.9 | 86.8 | 40.5 | 91 | 27.3 | 85.4 | 1.4 | 96.7 | 29.4
11 | C#CCN1Cc2[nH]c3ccccc3c2C[C@@H]1C(=O)O | 16.4 | 87.9 | -7.7 | 72.7 | 23.5 | 94.6 | 1.6 | 107 | 
12 | O=C(O)[C@H]1Cc2c([nH]c3ccccc23)CN1Cc1ccc(O)cc1 | 27.8 | 94.7 | 54.6 | 133 | 38.4 | 91.2 | 1.5 | 71.1 | 
13 | Cc1ccc(S(=O)(=O)N2Cc3[nH]c4ccccc4c3C[C@H]2C(=O)O)cc1 | 7 | 85.5 | 42.5 | 272 | 16.9 | 88.8 | 1.4 | 96.5 | 
14 | C=CCOC(=O)N1Cc2[nH]c3ccccc3c2C[C@@H]1C(=O)O | -4 | 134 | 49.4 | 204 | 32.9 | 93.8 | 1.9 | 102 | 
15 | C#CCN1Cc2[nH]c3ccccc3c2C[C@H]1C(=O)OC | 22.3 | 84.4 | 21.1 | 117 | 24.4 | 89.6 | 1.7 | 81.1 | 
16 | O=C(O)[C@H]1Cc2c([nH]c3ccccc23)CN1 | 3.5 | 95.9 |  | 95.4 | 34.9 | 90.7 | 0.8 |  | 
17 | Cc1ccc(S(=O)(=O)N2Cc3[nH]c4ccccc4c3C[C@@H]2C(=O)O)cc1 | 2.9 | 102 | 26 | 195 | 23 | 93.8 | 1.2 | 99.8 | 
18 | O=C(O)[C@H]1Cc2c([nH]c3ccccc23)CN1CC1CC1 |  | 130 | 48.4 | 169 | 31.5 | 102 | 1.8 | 113 | 
19 | COC(=O)[C@H]1Cc2c([nH]c3ccccc23)CN1CC1CC1 | 5.6 | 124 | 29.9 | 254 | 37.9 | 81.8 | 1.8 | 102 | 
